Assay results taken from ChEMBL document CHEMBL1123103, “Pyrimidinones. 1. 2-Amino-5-halo-6-aryl-4(3H)-pyrimidinones. Interferon-inducing antiviral agents” (1985).
The source made the active and inactive calls. The calls are words filed in the database; no cut-off is given here.

What was measured:
[1] = tested on: Human alphaherpesvirus 1; assay: Intraperitoneal administration against herpes simplex virus type-1 (HSV-1) infected mice; assay type: functional
Procedure, shortened: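 ICR or CD-1 mice got drug ip in saline as the total daily dose (mg/kg/day). It was split into doses at -40, -28, -20, -3 and +3 h relative to ip inoculation with 5.6×10^4 pfu HSV-1. Mice were followed for 22 days, 15/group. Protection index = (control mortality − treated mortality)/control mortality; >0.25 counted active. Only the lowest protective dose is recorded.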

[2] = tested on: Semliki Forest virus; assay: Antiviral activity against Forest virus (SFV); assay type: functional
Procedure, shortened: (§1)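 ICR or CD-1 mice of both sexes got one drug dose by the route in the line (ip, po or sc). The drug was a suspension in 0.9% NaCl or in a CMC/polysorbate 80/benzyl alcohol/NaCl vehicle. […] Deaths were recorded daily for 6 days, 24 mice/group. ED50 is the minimal dose protecting 50% of mice, by probit analysis.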

[3] = tested on: Semliki Forest virus; assay: Effective dose administered perorally againist Forest virus infected mice; assay type: functional; conditions: po; procedure, shortened: as §1
[4] = tested on: Semliki Forest virus; assay: Effective dose administered subcutaneously againist Forest virus infected mice; assay type: functional; conditions: sc; procedure, shortened: as §1
[5] = tested on: Vesicular stomatitis virus; assay: Evaluation for serum interferon response from a single 800 mg/kg intraperitoneal administration in vesicular stomatitis virus on […] cells.; assay type: functional
Procedure, shortened: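 Mice got a single ip 800 mg/kg dose. Blood was drawn 3, 6, 8 and 12 h later from five mice per group and pooled. Interferon titer was measured by plaque reduction with vesicular stomatitis virus on L929 cells. Titer is the reciprocal serum dilution cutting plaques by 50% versus untreated cultures. Peak response within 24 h was banded: ≥2000, ~500-1000, ~50-500, ~10-50 U/mL.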

[6] = tested on: Semliki Forest virus; assay: Effective dose administered intraperitoneally againist Forest virus infected mice; assay type: functional, organism-based
Procedure, shortened: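 Drug was suspended in 0.9% NaCl or in a carboxymethylcellulose/polysorbate 80/benzyl alcohol/NaCl vehicle. Deaths were recorded daily for 6 days, with 24 mice per group. The ED50 is the minimal dose protecting 50% of mice, calculated by probit analysis.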

| Structure (SMILES) | Protection index [1] | ED50 [2] [mg/kg] | ED50 [3] [mg/kg] | ED50 [4] [mg/kg] | IFN [5] | ED50 [6] |
| --- | --- | --- | --- | --- | --- | --- |
| Nc1nc(O)c(Cl)c(-c2cccc(O)c2)n1 | 0.5 | – | – | – | – | – |
| Nc1nc(O)c(Br)c(-c2cnccn2)n1 | – | 65 | > 400 | 365 | – | – |
| Nc1nc(O)c(I)c(-c2ccc(C(=O)O)cc2)n1 | – | 380 | – | – | – | – |
| Cc1ccccc1-c1nc(N)nc(O)c1Br | 0.2 | 60 | > 400 | > 400 | – | – |
| Nc1nc(=O)c(Br)c(-c2ccccc2)[nH]1 [BROPIRIMINE] | 0.6 | 100 | 100 | 50 | – | – |
| Nc1nc(O)c(I)c(-c2cccc(F)c2F)n1 | 0.34 | > 400 | 365 | – | >=2000 ml | – |
| Nc1nc(O)c(I)c(-c2ccccn2)n1 | – | 215 | 235 | > 400 | >=2000 ml | – |
| COc1cccc(-c2nc(N)nc(O)c2Cl)c1OC | – | – | – | – | – | inactive |
| Nc1nc(O)c(Br)c(-c2cc(F)ccc2F)n1 | 0 | 165 | > 400 | – | >=2000 ml | – |
| Nc1nc(O)c(Br)c(-c2ccco2)n1 | 0.14 | 295 | > 400 | > 400 | 50 units/mL | – |
| COc1cc(OC)cc(-c2nc(N)nc(O)c2Br)c1 | – | 15 | – | – | – | – |
| Nc1nc(O)c(Br)c(-c2cccc(O)c2)n1 | 0 | – | – | – | – | inactive |
| Nc1nc(O)c(I)c(-c2cc(F)ccc2F)n1 | 0 | 95 | > 400 | – | >=2000 ml | – |
| Nc1nc(O)c(Cl)c(-c2ccccc2Cl)n1 | – | 300 | – | – | 50 units/mL | – |
| Nc1nc(O)c(Br)c(-c2cccc(I)c2)n1 | – | 355 | 170 | > 400 | – | – |
| Nc1nc(O)c(Br)c(-c2ccccc2Cl)n1 | – | 285 | – | – | – | – |
| Nc1nc(O)c(I)c(-c2ccc(F)cc2)n1 | 0.29 | 245 | 260 | 250 | >=2000 ml | – |
| N#Cc1ccc(-c2nc(N)nc(O)c2I)cc1 | 0 | – | – | – | – | inactive |
| Nc1nc(O)c(Cl)c(-c2ccc(Cl)c(Cl)c2)n1 | 0 | 225 | > 400 | > 400 | – | – |
| Nc1nc(O)c(Cl)c(-c2ccc(OCc3ccccc3)cc2)n1 | – | – | – | – | – | inactive |
| Nc1nc(O)c(I)c(-c2ccc(OCc3ccccc3)cc2)n1 | – | > 400 | – | – | – | – |
| CCOCCOc1cccc(-c2nc(N)nc(O)c2I)c1 | 0.21 | – | – | – | – | – |
| Nc1nc(O)c(Cl)c(-c2ccco2)n1 | – | 120 | – | – | – | – |
| Nc1nc(O)c(Br)c(-c2cccc(Cl)c2)n1 | 0.78 | 30 | > 400 | 300 | >=2000 ml | – |

| Structure (SMILES) | Protection index [1] | ED50 [2] [mg/kg] | ED50 [3] [mg/kg] | ED50 [4] [mg/kg] | IFN [5] | ED50 [6] |
| --- | --- | --- | --- | --- | --- | --- |
| Nc1nc(O)c(I)c(-c2cccc([N+](=O)[O-])c2)n1 | 0.6 | 90 | > 400 | 155 | >=2000 ml | – |
| CCOc1cccc(-c2nc(N)nc(O)c2Cl)c1 | 0.13 | – | – | – | – | – |
| Nc1nc(O)c(I)c(-c2cccc(C(F)(F)F)c2)n1 | 0.36 | 160 | > 400 | > 400 | >=2000 ml | – |
| COc1cc(OC)cc(-c2nc(N)nc(O)c2Cl)c1 | – | 90 | – | – | – | – |
| Nc1nc(O)c(Cl)c(-c2cc(F)cc(F)c2)n1 | 0.5 | 185 | > 400 | – | 50 units/mL | – |
| Nc1nc(O)c(Br)c(-c2ccc(OCc3ccccc3)cc2)n1 | – | – | – | – | – | inactive |
| COc1ccccc1-c1nc(N)nc(O)c1I | 0.69 | 25 | > 400 | 120 | 50 units/mL | – |
| CCOc1cccc(-c2nc(N)nc(O)c2Br)c1 | 0.4 | – | – | – | – | – |
| Nc1nc(O)c(I)c(-c2cccnc2)n1 | 0 | 130 | > 400 | 175 | 50 units/mL | – |
| Nc1nc(O)c(Cl)c(-c2cc(Cl)ccc2Cl)n1 | 0.47 | 120 | 200 | 115 | >=2000 ml | – |
| COc1cc(OC)cc(-c2nc(N)nc(O)c2I)c1 | – | 55 | – | – | – | – |
| Nc1nc(O)c(I)c(-c2c(F)cc(F)cc2F)n1 | 0 | – | – | – | – | inactive |
| Nc1nc(O)c(I)c(-c2ccccc2Cl)n1 | 0.13 | 90 | – | – | – | – |
| Nc1nc(O)c(Cl)c(-c2ccccc2)n1 | 0.62 | 100 | 90 | 105 | >=2000 ml | – |
| Nc1nc(O)c(Br)c(-c2ccccc2O)n1 | – | – | – | – | – | inactive |
| COc1ccccc1-c1nc(N)nc(O)c1Br | 0.92 | 15 | > 400 | 100 | 50 units/mL | – |
| Nc1nc(O)c(Cl)c(-c2cccc([N+](=O)[O-])c2)n1 | 0.92 | 140 | > 400 | 380 | 50 units/mL | – |
| Nc1nc(O)c(Br)c(-c2c(F)ccc(F)c2F)n1 | 0 | – | – | – | – | inactive |
| Nc1nc(O)c(Br)c(-c2cccc(F)c2F)n1 | 0.54 | 115 | 330 | – | >=2000 ml | – |
| Nc1nc(O)c(Cl)c(-c2ccccc2O)n1 | 0.61 | – | – | – | – | – |
| Nc1nc(O)c(I)c(-c2ccncc2)n1 | – | 365 | > 400 | > 400 | – | – |
| Nc1nc(O)c(I)c(-c2cc(Cl)ccc2Cl)n1 | 0 | 305 | 75 | 115 | >=2000 ml | – |
| Nc1nc(O)c(Br)c(-c2cc(Br)c(O)c(Br)c2)n1 | – | – | – | – | – | inactive |
| Nc1nc(O)c(Cl)c(-c2cccc(I)c2)n1 | – | – | – | – | – | inactive |

| Structure (SMILES) | Protection index [1] | ED50 [2] [mg/kg] | ED50 [3] [mg/kg] | ED50 [4] [mg/kg] | IFN [5] | ED50 [6] |
| --- | --- | --- | --- | --- | --- | --- |
| Nc1nc(O)c(Br)c(-c2ccoc2)n1 | – | > 400 | – | – | – | – |
| Nc1nc(O)c(Br)c(-c2ccc(Cl)c(Cl)c2)n1 | 0.29 | 215 | > 400 | > 400 | – | – |
| Nc1nc(O)c(Br)c(-c2cccnc2)n1 | 0.45 | 75 | > 400 | > 400 | – | – |
| Nc1nc(O)c(I)c(-c2cccc(I)c2)n1 | 0.53 | 125 | – | – | 50 units/mL | – |
| COc1cccc(-c2nc(N)nc(O)c2I)c1OC | – | – | – | – | – | inactive |
| Nc1nc(O)c(Br)c(-c2cc(Cl)ccc2Cl)n1 | – | 180 | > 400 | > 400 | >=2000 ml | – |
| Nc1nc(O)c(I)c(-c2cc(F)cc(F)c2)n1 | 0 | 230 | > 400 | – | >=2000 ml | – |
| Cc1ccccc1-c1nc(N)nc(O)c1I | 0.13 | 175 | > 400 | 205 | – | – |
| Nc1nc(O)c(Cl)c(-c2cccc(Cl)c2)n1 | 0.86 | 135 | > 400 | > 400 | 50 units/mL | – |
| Nc1nc(O)c(Cl)c(-c2ccc(F)cc2)n1 | 0.85 | 300 | > 400 | 355 | – | – |
| Nc1nc(O)c(Br)c(-c2ccccn2)n1 | – | 75 | 310 | 65 | >=2000 ml | – |
| Nc1nc(O)c(I)c(-c2ccccc2)n1 | 0.86 | 50 | > 400 | 25 | 50 units/mL | – |
| Nc1nc(O)c(Br)c(-c2cc(F)cc(F)c2)n1 | 0 | 150 | – | – | 50 units/mL | – |
| CCOCCOc1cccc(-c2nc(N)nc(O)c2Br)c1 | 0.55 | – | – | – | – | – |
| Nc1nc(O)c(I)c(-c2ccc(Cl)c(Cl)c2)n1 | 0.36 | 115 | > 400 | 240 | >=2000 ml | – |
| COc1cccc(-c2nc(N)nc(O)c2Br)c1OC | – | – | – | – | – | inactive |
| Nc1cccc(-c2nc(N)nc(O)c2Br)c1 | – | – | – | – | – | inactive |
| Nc1nc(O)c(I)c(-c2cc(Cl)cc(Cl)c2)n1 | 0.4 | 140 | > 400 | 225 | 50 units/mL | – |
| Nc1nc(O)c(I)c(-c2c(F)cccc2F)n1 | – | 285 | – | – | – | – |
| COc1ccccc1-c1nc(N)nc(O)c1Cl | 0.53 | 20 | > 400 | – | 50 units/mL | – |
| Nc1nc(O)c(Cl)c(-c2cccc3ccccc23)n1 | 0.54 | 80 | > 400 | > 400 | – | – |
| CCOc1cccc(-c2nc(N)nc(O)c2I)c1 | 0 | – | – | – | – | – |
| Nc1nc(O)c(Br)c(-c2cccc([N+](=O)[O-])c2)n1 | 0.53 | 140 | > 400 | > 400 | – | – |
